These results are taken from ChEMBL document CHEMBL3414428, “Bond-based bilinear indices for computational discovery of novel trypanosomicidal drug-like compounds through virtual screening” (Eur J Med Chem, 2015).

Usually IC50 stands for the concentration at which inhibition is half-maximal.

Series [1] concerns J774. The experiment in a line: Cytotoxicity against mouse J774 cells assessed as cell viability after 48 hrs by resazurin assay. As to conditions: J774, 48 h. It is filed as cell-based. The method, boiled down: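 J774 macrophages grown in RPMI 1640 with 10% heat-inactivated FBS, penicillin and streptomycin at 37 °C, 5% CO2, and harvested pre-confluence with trypsin. Seeded at 5x10^4 cells/well and left to attach 24 h. Exposed to a range of drug concentrations for 48 h. Resazurin solution (2 mM stock, in PBS pH 7) added for 3 h. Absorbance read at 490 and 595 nm with background subtracted. Triplicates; %C and IC50 calculated.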

For series [2], the system named is Trypanosoma cruzi. In words: Trypanosomicidal activity against epimastigote stage of Trypanosoma cruzi CL-B5 after 72 hrs by beta-galactosidase reporter gene assay. The class given is functional, organism-based. The settings on record: CL-B5, 72 h. The method, boiled down:
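Epimastigotes from cultures not yet in stationary phase, seeded at 2 x 10^5/mL with drugs at 28 °C for 72 h. CPRG then added (200 µM final) for 6 h at 37 °C and absorbance read at 595 nm. Each concentration tested in triplicate, two independent experiments; IC50 and AE% calculated.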
For orientation: A reporter such as luciferase makes a cellular process visible.

Series [3] in a line: Selectivity ratio of IC50 for mouse J774 cells to IC50 for epimastigote stage of Trypanosoma cruzi CL-B5. The class given is ADME, cell-based. As to conditions: J774 cells versus Trypanosoma cruzi CL-B5 epimastigotes, read-out: Ratio IC50.

In the case of `Oc1ccc(CCc2ccccc2)cc1`, the values for the IC50 in series [1] and in series [2] were 407 µM and 123 µM, respectively. Moreover, in series [3], the selectivity ratio came to 3.3.

Consider `COc1ccc(OC)c(CCc2ccccc2)c1`, for which the IC50 was greater than 256 µM in series [1] and 46.5 µM in series [2]. In series [3], the selectivity ratio worked out at 5.5.

As for `COc1ccc(OC)c(C(=O)O)c1`, the IC50 in series [1] and in series [2] was greater than 256 µM in each case.

For `COc1ccc(OC)c(CO)c1`, the IC50 in series [1] and in series [2] was greater than 256 µM in each case.

As for `C=Cc1cc(OC)ccc1OC`, the IC50 in series [1] and in series [2] was greater than 256 µM throughout.

For `O=C(O)c1cc(O)ccc1O` [GENTISIC ACID], the IC50 in series [1] and in series [2] was greater than 256 µM each time.

On to `Oc1ccc(O)cc1` [HYDROQUINONE], for which the figures for the IC50 in series [1] and in series [2] were 123 µM and 19.5 µM, respectively. In addition, the selectivity ratio in series [3] turned out to be 6.3.

Take `Oc1ccc(CCc2cccc(O)c2)cc1` [LUNULARIN]: the figures for the half-maximal inhibitory concentration (IC50) in series [1] and in series [2] were greater than 512 µM and 152 µM, respectively. For the same molecule, the selectivity ratio in series [3] amounted to 3.4.

For the molecule `COC(=O)c1cc(O)ccc1O` [METHYL 2,5-DIHYDROXYBENZOATE], the 50% inhibitory concentration (IC50) in series [1] is greater than 256 µM; in series [2], 98 µM. In addition, the selectivity ratio in series [3] is 2.6.

For `COC(=O)c1cc(O)cc(O)c1` [METHYL 3,5-DIHYDROXYBENZOATE], the IC50 in series [1] and in series [2] was greater than 256 µM throughout.
